Published values from different studies.
Neuronal acetylcholine receptor; alpha3/beta4: Neuronal acetylcholine receptor; alpha3/beta4 (Rattus norvegicus, UniProt P04757+P12392)
HTR2B: 5-hydroxytryptamine receptor 2B (HTR2B, Homo sapiens, UniProt P41595)

SMILES	target	test	setting	measurement	value
O=S(=O)(O)c1ccc2c(N=Nc3c(O)ccc4ccccc34)cccc2c1	Bcl-2-related protein A1 (Mus musculus, UniProt Q07440, C113S/P104K)	ligand displacement, FP	–	IC50	32 µM
COc1ccc2[nH]c3c(c2c1)CCN(C)CC3	Neuronal acetylcholine receptor; alpha3/beta4	ion current, antagonist, two-electrode voltage clamp	oocytes	IC50	21.3 µM
CNC(=O)c1ccc(-c2cnn3ccc(C(=O)N(C)c4ccc(Cl)c(C(=O)OC)c4)cc23)cc1	HTR2B	cell-free assay	–	IC50	> 30 µM
Cc1cc(-c2ccccc2)nnc1NCCN1CCNCC1	HTR2B	calcium signal, antagonist, fluorescence	–	IC50	0.054 µM
COc1ccc2c3c([nH]c2c1)CCN(C)CC3	Neuronal acetylcholine receptor; alpha3/beta4	ion current, antagonist, two-electrode voltage clamp	oocytes	IC50	31.4 µM
CC[C@H](C)[C@H](NC(C)=O)C(=O)N[C@@H](CCC(=O)O)C(=O)N[C@H](C(=O)N[C@H](C=O)CC(=O)O)[C@@H](C)O	Caspase-4 (CASP4, Homo sapiens, UniProt P49662)	enzyme activity, inhibitor	–	IC50	0.555 µM
COC(=O)c1cc(N(C)C(=O)c2ccn3ncc(-c4ccc(C(=O)O)cc4)c3c2)ccc1Cl	Rho-associated protein kinase 2 (ROCK2, Homo sapiens, UniProt O75116)	enzyme activity, inhibitor	–	IC50	> 30 µM
Cn1ccc2cc3c(cc21)CCN3C(=O)Nc1cccnc1	HTR2B	ligand displacement, radioligand	–	Ki	0.0064 µM
CN(C)C(=N)N=C(N)N	speB (Escherichia coli, UniProt P60651)	enzyme activity, inhibitor, absorbance	pH 6.5	Ki	1180 µM
CC(C)N(CCc1c[nH]c2cccc(OC(=O)CCCC(=O)O)c12)C(C)C	HTR2B	ligand displacement, radioligand	–	IC50	3.6 µM
